High-throughput results as filed in PubChem.
FLuc inh counter: Photinus pyralis luciferase inhibition counter-screen; AID 1006; 1.5% of 200,000 active; P08659; ATPLite firefly luciferase biochemical luminescence, 10 min; inhibition, % at 10 µM;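 active = inhibition above about 50% when tested at 10 µM, limit read from the data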
Target sequence (P08659 whole entry, looked up): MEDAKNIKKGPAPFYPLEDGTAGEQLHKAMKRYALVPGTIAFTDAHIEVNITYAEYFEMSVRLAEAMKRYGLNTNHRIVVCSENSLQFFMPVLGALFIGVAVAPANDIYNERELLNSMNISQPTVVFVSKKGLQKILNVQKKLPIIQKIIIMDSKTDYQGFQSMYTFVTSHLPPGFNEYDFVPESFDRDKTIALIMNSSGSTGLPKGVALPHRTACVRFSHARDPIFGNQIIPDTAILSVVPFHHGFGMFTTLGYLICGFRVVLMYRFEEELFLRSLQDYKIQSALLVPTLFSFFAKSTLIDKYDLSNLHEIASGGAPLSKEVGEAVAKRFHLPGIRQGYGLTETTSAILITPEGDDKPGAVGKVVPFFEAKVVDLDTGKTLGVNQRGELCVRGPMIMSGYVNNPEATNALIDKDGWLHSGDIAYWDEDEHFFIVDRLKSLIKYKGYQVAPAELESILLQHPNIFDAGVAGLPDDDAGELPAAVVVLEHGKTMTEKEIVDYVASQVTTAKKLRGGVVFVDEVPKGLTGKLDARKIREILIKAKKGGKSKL
NF-kB neuron act: NF-kB expression increase, human neuronal cells; NF-kB reporter expression; stronger effect = higher value; fold change at 12.5 µM; 1.6% of 190,000 active; AID 1239; in the data active = fold change above about 3.3
PPC-1+TRAIL kill: kills PPC-1 cancer cells in the presence of TRAIL; PPC-1 cells + TRAIL, ATPLite viability luminescence; cell killing (% activity), % at 4 µM or 5 µM; 0.41% of 220,000 active;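 active = cell killing above 50% in the first pass at 4 µM, then a duplicate retest at 5 µM averaging 50% or more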
C8 TRAIL sens: sensitizes caspase-8 expressing cells to TRAIL. inhibition (viability loss, TRAIL sensitization), % at 10 µM. NB7+C8 cells + TRAIL, ATPlite viability luminescence. AID 624354. 1% of 360,000 active;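 active = compounds causing at least 50% loss of cell viability in the single-dose screen, relative to plate controls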
FLuc stim CS: affects firefly luciferase, flagging false hits in luciferase stimulation screens; P08659; ATPlite luciferase biochemical, luminescence, 10 min; 0 = ATP-free wells, 1 = DMSO control; activation factor at 10 µM; 200,000 tested, under 10 active; AID 1027;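 active = luciferase activation factor, scaled between plate controls, of at least 2 with compound at 10 µM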
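System: cell-free luciferase reagent; medium: PBS as buffer for the ATP substrate; doses: test compounds dosed from 2 mM stocks in 100% DMSO; incubation: 10 min, room temperature; measured by: luminescence from luciferase reaction; read-out: luciferase activation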
APP 5'UTR act: activates APP 5'UTR luciferase reporter; AID 1276; activation, % at 2 µM; SH-SY5Y APP 5'UTR luciferase reporter, luminescence; zero percent = DMSO vehicle wells; 1% of 190,000 active;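 active = activation above a set limit, based on mean plus 3 SD of controls, cut at about 140% in these data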
A number is an active result; – = inactive; · = no result shown. Sampled rows, rich in hits. Any-hit rate of the full collection: about 2.2%.

SMILES | FLuc inh counter | NF-kB neuron act | PPC-1+TRAIL kill | C8 TRAIL sens | FLuc stim CS | APP 5'UTR act
CCCOCc1ccc(O)c2ncccc12 | · | · | – | – | · | ·
O=C(NCC1CCCO1)c1ccc2c3n(nc2c1)-c1ccccc1CO3 (stereo unspecified) | · | · | – | 51 | · | ·
Cc1ccc2nc(-c3ccccn3)[nH]c2c1 | · | · | · | 70 | · | ·
COc1ccc(NC(=O)C=C(C)C)cc1Cl | – | 4.65 | – | – | – | 152.7
CCOC(=O)CCC1(C(=O)OC)C(=O)CCCCCC=C1C(=O)OC (stereo unspecified) | · | · | · | – | · | ·
CC(=O)N(Cc1ccc(F)cc1)C1=C(NCCc2ccccc2)C(=O)c2ccccc2C1=O | – | – | – | 89.4 | – | –
CSc1ccc(/C=N/NC(=O)c2sccc2C)cc1 | – | 4.11 | – | – | – | 219.1
O=C(Nc1ccc2sccc2c1)c1ccc(Cl)s1 | – | 7.7 | – | – | – | 206
CCOC(=O)C(=C1Nc2ccccc2N1)n1c(-c2cccnc2)nc2ccccc21 | · | · | · | 71 | · | ·
O=C(COc1ccc(Cl)cc1)c1ccc(O)cc1O | · | · | – | – | · | ·
Cc1cccc(NC(=O)/C=C/c2ccc(Cl)cc2)n1 | 83 | – | – | 69 | – | 182
O=C(Nc1nc2ccccc2[nH]1)c1ccccc1O | · | · | · | 48.8 | · | ·
CCN(CC)c1ccc(/C=C2\C(=O)c3ccc(C(=O)O)cc3C2=O)cc1 | 92 | – | – | – | – | –
CCCCn1c(N)c(N(C(=O)CSc2nncn2-c2ccccc2)C2CCCC2)c(=O)[nH]c1=O | · | · | · | – | · | ·
Cc1ccc2nc(-c3ccccc3N)[nH]c2c1 | 80 | – | – | – | – | 198
CCOc1ccc(/C=C\C(C)=N\O)cc1 | 69 | 5.1 | – | – | – | –
Clc1ccc(C2=Nc3cc(Cl)ccc3OC2)cc1 | – | 3.37 | – | – | – | –
CC(=O)Nc1cccc(-c2csc(Nc3ccc(Cl)cn3)n2)c1 | – | 6.51 | – | – | – | 182.2
COc1ccc(C(=O)NCc2c(C)nn(Cc3ccccc3)c2C)cc1S(=O)(=O)N1CCOCC1 | · | · | · | – | · | ·
O=C(CC[C@H]1O[C@@H](n2ccc(=O)[nH]c2=O)[C@H](O)[C@@H]1O)NC1CCN(Cc2ccccc2)C1 (stereo partly specified) | · | · | · | – | · | ·
Cc1cc(C)c(C#N)c(SCc2cn3ccccc3n2)n1 | – | – | 68.5 | – | – | –
O=C(/C=C/Nc1ccccc1)c1ccccc1 | 92 | 9.1 | – | 64 | – | 172
CCc1ccc(C(=O)COC(=O)[C@@H](NC(N)=O)[C@@H](C)CC)cc1 | 89.2 | – | – | – | – | –
Nc1nccc(-c2cc(-c3ccc(Cl)cc3Cl)no2)n1 | · | · | – | 68.8 | · | ·
O=C(Cn1ncc(Cl)c(Cl)c1=O)NC(=O)NC1CCCCC1 | · | · | · | 93 | · | ·
SMILES | FLuc inh counter | NF-kB neuron act | PPC-1+TRAIL kill | C8 TRAIL sens | FLuc stim CS | APP 5'UTR act
CCOC(=O)c1sc(NC(=O)Nc2ccccc2F)nc1C | 84.3 | – | 53.7 | 76.9 | – | 162.3
CC(C)CSc1nnc2c(n1)[nH]c1ccccc12 | – | 4.8 | – | – | – | –
COc1ccc(Cl)cc1-n1c(=S)sc2c(=O)[nH]c(SCC(=O)C(C)(C)C)nc21 | · | · | · | – | · | ·
N#Cc1cnn2c(=O)[nH]cnc12 | · | · | · | – | · | ·
CCC(C)(C)c1ccc2c(c1)C(=O)c1ccccc1C2=O | – | – | – | – | – | 181.9
CC(C)(C)c1ccc(/C=C/C(=O)NC2=NCCS2)cc1 | – | – | – | 52 | – | 184
O=C(Nc1ccc(Cl)cc1)c1ccc(Br)cc1F | – | 7.76 | – | – | – | 150.2
CCC/C=N/Nc1nc2ccccc2s1 | – | 6.05 | – | – | – | –
CCCn1nc(NC(=O)c2ccco2)c2cc3cc(C)ccc3nc21 | · | · | – | – | · | ·
CC1(c2nnnn2-c2ccc3c(c2)OCCO3)CCC(=O)N1CCCN1CCOCC1 (stereo unspecified) | · | · | · | – | · | ·
O=C(O/N=C/c1ccc2c(c1)OCO2)c1ccc([N+](=O)[O-])cc1 | – | – | – | – | – | –
O=C(Nc1cccc(O)c1)c1cc(-c2ccco2)on1 | 75.5 | – | – | – | – | –
Cc1ccc(C(=O)Nc2sc3c(c2C(=O)O)CCCCC3)o1 | 86 | – | – | – | – | –
